Reference: ChEMBL document CHEMBL1800041, “Bioactive terpenes from Spongia officinalis” (J Nat Prod, 2011)
The source made the active and inactive calls. No cut-off for these calls is given here.

Experiments:
Format in all cases: functional, organism-based
Escherichia coli = experiment: Antibacterial activity against Escherichia coli by broth macrodilution method
How it was run: (§1)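 Broth macrodilution as in the antifungal test (NCCLS M27-P guideline). The medium was changed to Luria-Bertani (10 g/L Bactotryptone, 5 g/L Bactoyeast, 10 g/L NaCl, pH 7.5), and incubation was at 37 °C for 24 h.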

Staphylococcus aureus [1] = experiment: Antibacterial activity against Staphylococcus aureus by broth macrodilution method; how it was run: as §1
Candida albicans = experiment: Antifungal activity against Candida albicans by broth macrodilution method
How it was run: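 Broth macrodilution following NCCLS document M27-P guidelines for antifungal susceptibility testing of yeast.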

Staphylococcus aureus [2] = experiment: Antibacterial activity against Staphylococcus aureus at 100 ug/mL by broth macrodilution method

In the case of `C/C(=C\CCc1ccoc1)C[C@H](O)C[C@@H](C)CCCc1ccoc1`, the Activity (Escherichia coli) was “inactive”, the Activity (Staphylococcus aureus [1]) was “inactive” and the Activity (Candida albicans) was “inactive”.
`COC(=O)/C(=C\CC/C(C)=C/CC/C(C)=C/CCc1ccoc1)CC/C=C(\C)C(=O)O` was tested, and the Activity (Escherichia coli) was “inactive”, the Activity (Staphylococcus aureus [1]) was “inactive” and the Activity (Candida albicans) was “inactive”.
With `C[C@H](CCCc1ccoc1)CC(=O)C[C@@H](C)CCCc1ccoc1` the Activity (Escherichia coli) was “inactive”, the Activity (Staphylococcus aureus [1]) was “inactive” and the Activity (Candida albicans) was “inactive”.
With `C/C(=C\CCc1ccoc1)CC/C=C(\C)CCCC1=CC(=O)OC1` the Activity (Escherichia coli) was “inactive”, the Activity (Staphylococcus aureus [1]) was “inactive” and the Activity (Candida albicans) was “inactive”.
For `C/C(=C\CCc1ccoc1)CC/C=C(\C)CCCc1ccoc1`, the Activity (Escherichia coli) was “inactive”, the Activity (Staphylococcus aureus [1]) was “inactive” and the Activity (Candida albicans) was “inactive”.
With `COC(=O)/C(C)=C/CC/C(=C/CC/C(C)=C/CC/C(C)=C/CCc1ccoc1)C(=O)O` the Activity (Escherichia coli) was “inactive”, the Activity (Candida albicans) was “inactive” and the Activity (Staphylococcus aureus [2]) was “Active”.
With `C/C(=C\CCc1ccoc1)CC(=O)C[C@@H](C)CCCc1ccoc1` the Activity (Escherichia coli) was “inactive”, the Activity (Staphylococcus aureus [1]) was “inactive” and the Activity (Candida albicans) was “inactive”.
